The results in this text go back to ChEMBL document CHEMBL2311350, “Discovery of a novel phenylethyl benzamide glucokinase activator for the treatment of type 2 diabetes mellitus” (Bioorg Med Chem Lett, 2013).

The source made the active and inactive calls. The calls are words filed in the database; no cut-off is given here.

Assay [1] is filed under the species Mus musculus. Description: Antidiabetic activity in C57BL/J mouse assessed as reduction in basal glucose level measured after acute treatment. Type of assay: functional, organism-based. Put shortly:
(§1)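 Basal blood glucose change followed after acute oral dosing in non-diabetic C57BL/J6 or diabetic ob/ob mice.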

Assay [2] concerns the target T1, Hexokinase-2 (Homo sapiens) (UniProt P52789).
T1 sequence (whole entry): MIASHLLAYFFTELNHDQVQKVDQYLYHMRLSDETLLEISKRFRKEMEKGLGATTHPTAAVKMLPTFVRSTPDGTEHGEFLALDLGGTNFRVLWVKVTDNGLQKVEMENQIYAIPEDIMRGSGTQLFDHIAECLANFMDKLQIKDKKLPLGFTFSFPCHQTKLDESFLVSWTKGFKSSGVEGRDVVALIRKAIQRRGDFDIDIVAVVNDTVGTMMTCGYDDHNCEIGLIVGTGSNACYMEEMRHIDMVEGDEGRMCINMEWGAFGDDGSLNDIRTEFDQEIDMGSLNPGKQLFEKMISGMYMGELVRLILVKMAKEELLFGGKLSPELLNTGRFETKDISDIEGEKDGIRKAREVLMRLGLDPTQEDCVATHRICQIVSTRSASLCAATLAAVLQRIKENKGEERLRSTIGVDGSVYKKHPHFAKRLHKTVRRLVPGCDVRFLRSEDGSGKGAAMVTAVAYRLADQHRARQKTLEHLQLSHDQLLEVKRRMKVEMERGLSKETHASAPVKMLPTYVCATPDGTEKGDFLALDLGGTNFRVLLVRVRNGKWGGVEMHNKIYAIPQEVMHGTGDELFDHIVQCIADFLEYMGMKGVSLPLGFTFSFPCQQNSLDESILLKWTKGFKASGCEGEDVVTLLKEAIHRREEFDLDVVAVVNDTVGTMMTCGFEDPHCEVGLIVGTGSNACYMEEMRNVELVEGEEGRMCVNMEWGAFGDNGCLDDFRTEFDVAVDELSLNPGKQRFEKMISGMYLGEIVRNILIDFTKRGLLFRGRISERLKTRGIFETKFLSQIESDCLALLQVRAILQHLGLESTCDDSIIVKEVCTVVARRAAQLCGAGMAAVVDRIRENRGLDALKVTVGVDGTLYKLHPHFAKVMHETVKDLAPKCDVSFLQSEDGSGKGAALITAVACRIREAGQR
In words: Induction of hexokinase 2 (unknown origin). Put shortly:
(§2)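 Selectivity tested in enzymatic hexokinase 1 and hexokinase 2 activity assays.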

Assay [3] relates to MIN6. Description: Induction of insulin secretion in mouse MIN6 cells. The assay is classed as functional, cell-based. Put shortly: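 Glucose-dependent insulin secretion measured in the mouse pancreatic beta-cell line MIN-6 across glucose levels.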
Assay [4] is filed under the species Mus musculus. In words: Antidiabetic activity in ob/ob mouse assessed as reduction in basal glucose level measured after acute treatment. Type of assay: functional, organism-based. The method, boiled down: as §1
The species named for assay [5] is Mus musculus. Description: Antidiabetic activity in ob/ob mouse assessed as reduction in blood glucose level measured after subchronic treatment. The assay is classed as functional, organism-based. Put shortly: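 ob/ob mice dosed orally and repeatedly in a subchronic study. Blood glucose, serum lipids and body weight were monitored.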
Assay [6] concerns the target T2, Hexokinase-1 (Homo sapiens) (UniProt P19367).
T2 sequence (whole entry): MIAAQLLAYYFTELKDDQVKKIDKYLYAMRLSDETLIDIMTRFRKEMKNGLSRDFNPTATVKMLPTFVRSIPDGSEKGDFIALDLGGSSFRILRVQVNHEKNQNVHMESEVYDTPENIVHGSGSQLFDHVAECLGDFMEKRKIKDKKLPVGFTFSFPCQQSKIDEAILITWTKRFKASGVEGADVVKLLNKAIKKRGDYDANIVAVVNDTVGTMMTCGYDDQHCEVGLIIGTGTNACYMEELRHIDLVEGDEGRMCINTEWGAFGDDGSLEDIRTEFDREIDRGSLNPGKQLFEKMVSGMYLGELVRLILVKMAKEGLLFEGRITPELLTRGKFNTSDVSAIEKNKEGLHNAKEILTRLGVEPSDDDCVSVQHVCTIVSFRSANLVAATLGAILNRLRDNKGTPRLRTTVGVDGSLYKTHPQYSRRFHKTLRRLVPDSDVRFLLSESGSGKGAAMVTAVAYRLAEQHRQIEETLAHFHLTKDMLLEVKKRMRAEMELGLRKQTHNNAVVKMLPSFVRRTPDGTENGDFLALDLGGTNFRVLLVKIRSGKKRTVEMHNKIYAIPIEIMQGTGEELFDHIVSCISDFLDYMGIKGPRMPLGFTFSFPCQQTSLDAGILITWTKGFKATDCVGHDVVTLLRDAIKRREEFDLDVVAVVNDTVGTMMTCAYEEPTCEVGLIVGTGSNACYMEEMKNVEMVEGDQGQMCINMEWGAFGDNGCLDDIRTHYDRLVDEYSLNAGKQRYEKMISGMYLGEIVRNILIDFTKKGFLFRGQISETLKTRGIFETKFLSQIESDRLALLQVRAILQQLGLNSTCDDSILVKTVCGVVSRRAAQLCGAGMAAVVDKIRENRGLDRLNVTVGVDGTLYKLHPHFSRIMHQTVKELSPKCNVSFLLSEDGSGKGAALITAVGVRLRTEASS
In words: Induction of hexokinase 1 (unknown origin). Put shortly:
as §2

Assay [7] is filed under the species Mus musculus. In words: Increase in oral glucose tolerance in C57BL/J mouse. The assay is classed as functional, organism-based. The method, boiled down:
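C57BL/J6 mice given oral dosing followed by an oral glucose tolerance test. Plasma glucose was tracked over time and glucose AUC reduction calculated. Several doses were tested, including 50 and 150 mg/kg. Hypoglycemia risk was judged from the glucose profiles.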

The target of assay [8] is T3, Hexokinase-4 (Homo sapiens) (UniProt P35557).
T3 sequence (whole entry): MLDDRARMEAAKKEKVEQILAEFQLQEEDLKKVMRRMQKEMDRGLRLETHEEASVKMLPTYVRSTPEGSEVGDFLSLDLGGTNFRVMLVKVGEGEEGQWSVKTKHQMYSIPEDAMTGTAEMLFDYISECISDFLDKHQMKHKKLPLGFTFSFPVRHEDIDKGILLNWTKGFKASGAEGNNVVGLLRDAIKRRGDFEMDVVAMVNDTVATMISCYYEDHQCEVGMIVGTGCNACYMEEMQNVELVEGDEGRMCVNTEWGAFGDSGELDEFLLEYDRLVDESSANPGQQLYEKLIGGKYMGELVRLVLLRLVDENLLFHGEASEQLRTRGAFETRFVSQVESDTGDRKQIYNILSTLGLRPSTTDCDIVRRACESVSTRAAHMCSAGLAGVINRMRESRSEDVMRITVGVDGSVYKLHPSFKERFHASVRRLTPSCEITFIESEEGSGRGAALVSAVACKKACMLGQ
In words: Induction of human pancreatic glucokinase activity assessed as half maximal saturation concentration of glucose at 5 mM glucose concentration. Put shortly: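 Enzymatic assay with purified recombinant human pancreatic or liver glucokinase, read as fold increase in activity at 5.0 mM glucose. EC50 is the mean of at least duplicate runs. For the pancreatic enzyme, glucose S0.5 and Vmax were also determined.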

As for `COC[C@H](C)Oc1cc(CCc2c(F)cccc2F)cc(C(=O)Nc2ccc(C(=O)O)cn2)c1`, the result in assay [1], in assay [4], in assay [5] and in assay [8] was Active. The outcome in assay [2] and in assay [6] was inactive. Besides, the Activity entry in assay [3] and in assay [7] was “Dose-dependent effect” each time.
